Source: ChEMBL document CHEMBL3414559, “Novel C-4 heteroaryl 13-cis-retinamide Mnk/AR degrading agents inhibit cell proliferation and migration and induce apoptosis in human breast and prostate cancer cells and suppress growth of MDA-MB-231 human breast and CWR22Rv1 human prostate tumor xenografts in mice” (J Med Chem, 2015)
Calls of active or inactive are those of the source. The rule behind the calls is not given here.

Assays:
MDA-MB-231 [1] = test: Antitumor activity against human MDA-MB-231 cells xenografted in nude mouse assessed as reduction in peIF4E protein expression at 20 mg/kg, ip dosed once daily for 5 days per week for 28 days by SDS-PAGE and Western blotting method
MDA-MB-468 [2] = test: Reduction in peIF4E protein expression in human MDA-MB-468 cells at 0.63 uM to 20 uM after 24 hrs by SDS-PAGE and Western blotting method; assay type: functional, cell-based
Procedure, shortened: (§1)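 MCF-7, MDA-MB-231 and MDA-MB-468 cells, kept in RPMI 1640 with 10% FBS, were exposed for 24 h to a range of concentrations, with DMSO vehicle controls. Equal protein from lysates was separated by SDS–PAGE and probed for Mnk1, Mnk2, peIF4E, eIF4E and cPARP. GAPDH reprobing served as loading control.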

LNCaP [3] = test: Induction of apoptosis in human LNCAP cells assessed as reduction in cyclin D1 levels at 0.6 uM to 20 uM after 24 hrs by SDS-PAGE and Western blotting method; assay type: functional, cell-based
Procedure, shortened: (§2)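 LNCaP cells (RPMI 1640, 10% FBS) exposed 24 h to 0.6–20 μM, DMSO vehicle control; equal protein on SDS–PAGE, immunoblotted for fAR, Mnk1/2, peIF4E, cyclin D1 and cleaved PARP; β-actin reprobe for loading.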

MDA-MB-468 [4] = test: Growth inhibition of human MDA-MB-468 cells by MTT assay; assay type: functional
Procedure, shortened: (§3)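 Cells grown in RPMI 1640 with 10% FBS, plated at 2500 cells/well, treated across a dose range; growth read by MTT. GI50 taken from dose–response curves by nonlinear regression, at least three independent experiments.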

MDA-MB-231 [5] = test: Reduction in Mnk2 protein expression in human MDA-MB-231 cells at 0.63 uM to 20 uM after 24 hrs by SDS-PAGE and Western blotting method; assay type: functional, cell-based
Procedure, shortened: (§4)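 Breast cancer cells in RPMI 1640 with 10% FBS treated 24 h at indicated concentrations, DMSO vehicle control; equal protein loaded on SDS–PAGE and immunoblotted for Mnk1, Mnk2, peIF4E, eIF4E and cleaved PARP; blots reprobed for GAPDH as loading control.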

LNCaP [6] = test: Reduction in Mnk2 protein expression in human LNCAP cells at 0.6 uM to 20 uM after 24 hrs by SDS-PAGE and Western blotting method; assay type: functional, cell-based
Procedure, shortened: as §2

[7] = Growth inhibition of human CWR22Rv1 cells by MTT assay; assay type: functional, CWR22R; conditions: 22Rv1
Procedure, shortened: as §3

MDA-MB-231 [8] = test: Antitumor activity against human MDA-MB-231 cells xenografted in nude mouse assessed as increase in Bad protein expression at 20 mg/kg, ip dosed once daily for 5 days per week for 28 days by SDS-PAGE and Western blotting method
LNCaP [9] = test: Induction of apoptosis in human LNCAP cells assessed as increase in c-PARP formation at 0.6 uM to 20 uM after 24 hrs by SDS-PAGE and Western blotting method; assay type: functional, cell-based
Procedure, shortened: as §2

MCF7 [10] = test: Reduction in Mnk1 protein expression in human MCF7 cells at 0.63 uM to 20 uM after 24 hrs by SDS-PAGE and Western blotting method; assay type: functional, cell-based
Procedure, shortened: as §4

Mus musculus [11] = test: Toxicity in human MDA-MB-231 cells xenografted athymic nude mouse assessed as effect on body weight at 20 mg/kg, ip dosed once daily for 5 days per week for 28 days; conditions: in vivo
LNCaP [12] = test: Growth inhibition of human LNCAP cells by MTT assay; assay type: functional
Procedure, shortened: as §3

MDA-MB-231 [13] = test: Inhibition of cell migration of human MDA-MB-231 cells at 5 uM after 24 hrs by wound healing assay; assay type: functional, cell-based
Procedure, shortened: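 Cells (5 × 10⁵ per well) grown to confluence, monolayer scratched at time zero, then exposed to 5 μM for 24 h; initial and final wounds photographed at 100×.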

MDA-MB-231 [14] = test: Reduction in peIF4E protein expression in human MDA-MB-231 cells at 0.63 uM to 20 uM after 24 hrs by SDS-PAGE and Western blotting method; assay type: functional, cell-based
Procedure, shortened: as §1

Mus musculus [15] = test: Toxicity in human MDA-MB-231 cells xenografted athymic nude mouse assessed as induction of toxic signs at 20 mg/kg, ip dosed once daily for 5 days per week for 28 days; conditions: in vivo
MDA-MB-231 [16] = test: Induction of apoptosis in human MDA-MB-231 cells assessed as increase in c-PARP formation at 0.63 uM to 20 uM after 24 hrs by SDS-PAGE and Western blotting method; assay type: functional, cell-based
Procedure, shortened: as §4

MDA-MB-468 [17] = test: Reduction in Mnk2 protein expression in human MDA-MB-468 cells at 0.63 uM to 20 uM after 24 hrs by SDS-PAGE and Western blotting method; assay type: functional, cell-based
Procedure, shortened: as §4

MDA-MB-231 [18] = test: Antitumor activity against human MDA-MB-231 cells xenografted in nude mouse assessed as reduction in cyclin D1 protein expression at 20 mg/kg, ip dosed once daily for 5 days per week for 28 days by SDS-PAGE and Western blotting method
LNCaP [19] = test: Reduction in fAR protein expression in human LNCAP cells at 0.6 uM to 20 uM after 24 hrs by SDS-PAGE and Western blotting method; assay type: functional, cell-based
Procedure, shortened: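 LNCaP cells were treated for 24 h across 0.6–20 μM, with vehicle (DMSO) controls. Equal protein from lysates was run on SDS–PAGE and immunoblotted for fAR, Mnk1/2, peIF4E, cyclin D1 and cleaved PARP. Blots were reprobed for β-actin as loading control.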

MDA-MB-468 [20] = test: Reduction in Mnk1 protein expression in human MDA-MB-468 cells at 0.63 uM to 20 uM after 24 hrs by SDS-PAGE and Western blotting method; assay type: functional, cell-based
Procedure, shortened: as §4

MDA-MB-231 [21] = test: Antitumor activity against human MDA-MB-231 cells xenografted in SCID mouse assessed as inhibition of tumor growth at 20 mg/kg, ip dosed once daily for 5 days per week for 28 days; assay type: functional; conditions: MDA-MB-231, ip, in the assay text read “athymic nude mouse” for “SCID mouse”, route intraperitoneal, read-out: TGI
Procedure, shortened: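 Athymic nude female mice with subcutaneous MDA-MB-231 tumors (10 × 10⁶ cells; ~100 mm³ at randomization, n = 6/group) dosed ip once daily, 5 days/week for 28 days, in 40% β-cyclodextrin/ddH₂O; vehicle controls. %T/C computed as median tumor volume treated vs control at day 28 × 100. Body weight monitored.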

MCF7 [22] = test: Reduction in Mnk2 protein expression in human MCF7 cells at 0.63 uM to 20 uM after 24 hrs by SDS-PAGE and Western blotting method; assay type: functional, cell-based
Procedure, shortened: as §4

LNCaP [23] = test: Effect on total eIF4E protein expression in human LNCAP cells at 0.6 uM to 20 uM after 24 hrs by SDS-PAGE and Western blotting method; assay type: functional, cell-based

GI50 (MDA-MB-468 [4]) [nM]	GI50 (LNCaP [12]) [nM]	Compound	Activity (MDA-MB-231 [1])	inhibition (MDA-MB-468 [2])	Activity (LNCaP [3])	inhibition (MDA-MB-231 [5])	inhibition (LNCaP [6])	GI50 [7] [nM]	Activity (MDA-MB-231 [8])	Activity (LNCaP [9])	inhibition (MCF7 [10])	Activity (Mus musculus [11])	inhibition (MDA-MB-231 [13])	inhibition (MDA-MB-231 [14])	Activity (Mus musculus [15])	Activity (MDA-MB-231 [16])	inhibition (MDA-MB-468 [17])	Activity (MDA-MB-231 [18])	inhibition (LNCaP [19])	inhibition (MDA-MB-468 [20])	also measured
6760	2690	CC1=C(/C=C/C(C)=C/C=C/C(C)=C\C(=O)Nc2cccc(F)c2)C(C)(C)CCC1n1ccnc1 (stereo unspecified)	Active	Dose-dependent effect	Active	Dose-dependent effect	Dose-dependent effect	2040	Active	Active	Dose-dependent effect	Non-toxic	Active	Dose-dependent effect	Non-toxic	Dose-dependent effect	Dose-dependent effect	Active	Dose-dependent effect	Dose-dependent effect	inhibition in vivo at 20 mg/kg (MDA-MB-231 [21]): 85.4%; inhibition (MCF7 [22]): Dose-dependent effect; Activity (LNCaP [23]): inactive
2700	1690	CC1=C(/C=C/C(C)=C/C=C/C(C)=C\C(=O)NCc2ccc(O)cc2)C(C)(C)CCC1n1ccnc1 (stereo unspecified)	Active	Dose-dependent effect	Active	Dose-dependent effect	Dose-dependent effect	1860	Active	Active	Dose-dependent effect	Non-toxic	Active	Dose-dependent effect	Non-toxic	Dose-dependent effect	Dose-dependent effect	Active	Dose-dependent effect	Dose-dependent effect	inhibition in vivo at 20 mg/kg (MDA-MB-231 [21]): 85.4%; inhibition (MCF7 [22]): Dose-dependent effect; Activity (LNCaP [23]): inactive
